In assay [1] the test system is Cavia porcellus. In words: Evaluation of bronchodilator activity at dose 60 mg/kg perorally 1 hr prior to histamine aerosol exposure. As to conditions: route oral. The format is functional. Put shortly: (§1)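 Guinea pigs received drug po, dissolved in 1 N HCl or suspended in vehicle, 1 h before challenge. The challenge was 0.4% aqueous histamine nebulized at 6 psi into a closed chamber. Respiratory status was scored 0–4 (4 = unconsciousness). Percent protection compares the total score of 8 treated animals with a control group of 8 (control = 0, complete protection = 100), giving a single value.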

Assay [2] concerns Rattus norvegicus. In words: Evaluation of antiulcer activity (% decrease in total number of lesions in cold-restraint, stressed rats) at peroral dose 10 mg/kg. The format is functional. Conditions: route oral. Summed up: (§2)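 Nonfasted female Sprague–Dawley rats (90–120 g) were immobilized supine and held at 12 °C for 3 h to induce gastric ulceration. Drug was suspended in saline with 10 g/L carboxymethylcellulose and 1 g/L Tween 80 and given po or ip 3 h before stress. Rats were then killed and stomachs removed. Readout: percent decrease in total lesion number versus controls. Active: p ≤ 0.05.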

Assay [3] has as its system Rattus norvegicus. In words: Evaluation of antiulcer activity( percent decrease in total number of lesions in cold-restraint, stressed rats) at intraperitoneal dose at 100 mg/kg; Inactive. In kind it is functional. Summed up: as §2
Assay [4] concerns Rattus norvegicus. In words: Evaluation of antiulcer activity (percent decrease in total number of lesions in cold-restraint, stressed rats) at intraperitoneal dose at 100 mg/kg; Inactive. In kind it is functional. Summed up: as §2
The subject of assay [5] is Cavia porcellus. In words: Respiratory status of guinea pigs exposed to histamine aerosol expressed as percent protection 8 hr at a dose of 60 mg/kg (po).
For assay [6], the system named is Cavia porcellus. Description: Respiratory status of guinea pigs exposed to histamine aerosol expressed as percent protection 2 hr at a dose of 60 mg/kg (po).
Assay [7] has as its system Cavia porcellus. Description: Respiratory status of guinea pigs exposed to histamine aerosol expressed as percent protection at a dose of 30 mg/kg (po). In kind it is functional. Summed up: as §1
Assay [8] concerns Cavia porcellus. Description: Respiratory status of guinea pigs exposed to histamine aerosol expressed as percent protection at a dose of 60 mg/kg (po). In kind it is functional. Summed up: as §1
Assay [9] concerns Cavia porcellus. In words: Respiratory status of guinea pigs exposed to histamine aerosol expressed as percent protection 4 hr at a dose of 60 mg/kg (po).
The test system of assay [10] is Cavia porcellus. In words: Respiratory status of guinea pigs exposed to histamine aerosol expressed as percent protection at a dose of 10 mg/kg (po). The format is functional. Summed up:
as §1

The test system of assay [11] is Cavia porcellus. Description: Respiratory status of guinea pigs exposed to histamine aerosol expressed as percent protection at a dose of 3 mg/kg (po). The format is functional. Put shortly:
as §1

For assay [12], the system named is Rattus norvegicus. Description: Evaluation of antiulcer activity( percent decrease in total number of lesions in cold-restraint, stressed rats) at intraperitoneal dose at 100 mg/kg; Active. The format is functional. Put shortly: as §2
Assay [13] has as its system Rattus norvegicus. Description: Evaluation of antiulcer activity (percent decrease in total number of lesions in cold-restraint, stressed rats) at peroral dose 10 mg/kg; Active. The format is functional. Conditions: route oral. Summed up: as §2
Assay [14] relates to Rattus norvegicus. Description: Evaluation of antiulcer activity( percent decrease in total number of lesions in cold-restraint, stressed rats) at intraperitoneal dose at 32 mg/kg; Inactive. In kind it is functional. Summed up:
as §2

Assay [15] concerns Cavia porcellus. In words: Evaluation of bronchodilator activity at dose 60 mg/kg perorally 1 hr prior to histamine aerosol exposure; 20-30. In kind it is functional. Conditions: route oral. Put shortly:
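Guinea pigs got 60 mg/kg po, either dissolved in 1 N HCl or suspended in vehicle; controls got vehicle. After 1 h each was challenged with histamine aerosol: 0.4% aqueous histamine nebulized at 6 psi into a closed chamber. Respiration was scored 0–4, with 4 being unconsciousness. Percent protection came from comparing the total score of eight treated animals with a control group of eight, giving a single value.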

In assay [16] the test system is Rattus norvegicus. In words: Evaluation of antiulcer activity (percent decrease in total number of lesions in cold-restraint, stressed rats) at peroral dose 10 mg/kg; Inactive. As to conditions: route oral.
Assay [17] relates to Rattus norvegicus. In words: Evaluation of antiulcer activity (percent decrease in total number of lesions in cold-restraint, stressed rats) at intraperitoneal dose at 100 mg/kg; Active. In kind it is functional. Put shortly: as §2
Assay [18] relates to Cavia porcellus. In words: Respiratory status of guinea pigs exposed to histamine aerosol expressed as percent protection 4 hr at a dose of 60 mg/kg (po). The format is functional. Summed up: (§3)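 Duration study in guinea pigs: 60 mg/kg po given 2, 4 or 8 h before exposure to aerosol from 0.4% aqueous histamine nebulized at 6 psi in a closed chamber. Respiratory distress was scored 0–4. Percent protection compares the total score of 8 treated animals with 8 controls (control = 0, complete protection = 100).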

The subject of assay [19] is Cavia porcellus. In words: Respiratory status of guinea pigs exposed to histamine aerosol expressed as percent protection 2 hr at a dose of 60 mg/kg (po). In kind it is functional. Put shortly:
as §3

Assay [20] relates to Cavia porcellus. Description: Respiratory status of guinea pigs exposed to histamine aerosol expressed as percent protection 8 hr at a dose of 60 mg/kg (po). In kind it is functional. Summed up:
as §3

The source of these data is ChEMBL document CHEMBL1121507, “Bronchodilator and antiulcer phenoxypyrimidinones” (1980).

Molecules are shown by their SMILES.

In the assay on Cavia porcellus [1], `Oc1ncc(Sc2ccc(Cl)cc2)cn1` came in with a Protection of 63%.

`Oc1ncncc1Oc1ccc(Cl)c(Cl)c1` had a Protection with Cavia porcellus [1] of 45%.

In turn, `COc1cccc(Oc2cncnc2O)c1` registered a Decrease in the assay on Rattus norvegicus [2] of 0%. The Protection with Cavia porcellus [1] is 7%.

In the case of `Oc1ncc(Oc2cccc(C(F)(F)F)c2)cn1`, the Decrease in the assay with Rattus norvegicus [2] is on record as 39%. The same molecule returned a Protection in the assay on Cavia porcellus [1] of 26%.

In the case of `Cc1ccccc1Oc1cnc(O)nc1`, the results for the Decrease in the assay with Rattus norvegicus [2] and in the assay with Rattus norvegicus [3] were 0% and 25%, respectively. For the same molecule, the Protection with Cavia porcellus [1] stood at 6%.

In the case of `Oc1ncc(Oc2ccc(Br)cc2)cn1`, the Decrease in the assay with Rattus norvegicus [2] and with Rattus norvegicus [3] was 0% throughout. The same molecule came in with a Protection in the assay on Cavia porcellus [1] of 90%.

With `Oc1ncncc1Oc1ccccc1Cl`, in the assay on Cavia porcellus [1], the Protection was determined as 13%.

In the case of `Cc1ccc(Oc2cnc(O)nc2)cc1C`, the Decrease in the assay on Rattus norvegicus [2] was determined as 54%; with Rattus norvegicus [3] it was 53%. In the assay with Cavia porcellus [1], this molecule showed a Protection of 14%.

Molecule `Oc1ncc(Oc2ccccc2)c(O)n1` registered a Decrease with Rattus norvegicus [2] of 22%. Also, the Protection in the assay with Cavia porcellus [1] came out at 25%.

In the assay with Rattus norvegicus [2], `Oc1ncc(Oc2ccc(Cl)cc2)c(O)n1` gave a Decrease of 35%. The Protection in the assay on Cavia porcellus [1] was determined as 50%.

In the assay on Rattus norvegicus [4], `Oc1ncncc1Oc1ccc(Cl)cc1` showed a Decrease of 0%. In addition, in the assay on Cavia porcellus [1], the Protection worked out at 92%.

Take `Oc1ncc(Oc2ccc(Cl)cc2)cn1`: the Protection with Cavia porcellus [5] came out at 88%; in the assay with Cavia porcellus [6], 94%; in the assay on Cavia porcellus [7], 71%; in the assay with Cavia porcellus [8] it was 92%; in the assay with Cavia porcellus [9], 94%; in the assay with Cavia porcellus [10], 37%. The values for the Protection in the assay with Cavia porcellus [1] and with Cavia porcellus [11] were 92% and 22%, respectively. Also, the results for the Decrease with Rattus norvegicus [2] and with Rattus norvegicus [3] were 7% and 0%, respectively.

`CC(C)c1ccc(Oc2cnc(O)nc2)cc1`: the Decrease in the assay on Rattus norvegicus [2] is recorded as 0%; in the assay on Rattus norvegicus [3] it was 9%. The Protection in the assay with Cavia porcellus [1] is listed as 0%.

As to `Oc1ncc(Oc2ccc(F)cc2)cn1`, the Decrease in the assay with Rattus norvegicus [2] and with Rattus norvegicus [3] was 0% throughout. In the assay on Cavia porcellus [1], the Protection was 66%.

As for `COc1ccc(Oc2cnc(O)nc2)cc1`, the Decrease with Rattus norvegicus [2] and in the assay on Rattus norvegicus [3] was 0% each time. In the assay on Cavia porcellus [1], the Protection is recorded as 45%.

Turning to `Oc1ncc(Oc2ccc(Cl)cc2Cl)cn1`, the Decrease in the assay on Rattus norvegicus [2] amounted to 22%; with Rattus norvegicus [3], 19%. The same molecule came in with a Protection with Cavia porcellus [1] of 47%.

Consider `Cc1ccc(Sc2cnc(O)nc2)cc1`, for which the Decrease in the assay with Rattus norvegicus [2] came out at 18%; with Rattus norvegicus [12], 64%. In the assay on Cavia porcellus [1], this molecule came in with a Protection of 26%.

Regarding `CCc1cccc(Oc2cnc(O)nc2)c1`, the Decrease with Rattus norvegicus [2] came to 28%; in the assay with Rattus norvegicus [12] it was 53%. Further, in the assay on Cavia porcellus [1], the Protection was found to be 3%.

On to `Cc1cccc(Oc2cncnc2O)c1`, for which the Decrease in the assay on Rattus norvegicus [2] turned out to be 0%. Further, the Protection with Cavia porcellus [1] came to 28%.

Consider `Oc1ncc(Oc2ccccc2)cn1`, for which the figures for the Decrease with Rattus norvegicus [13] and in the assay on Rattus norvegicus [12] were 37% and 81%, respectively. The Protection in the assay on Cavia porcellus [1] is 28%.

The molecule `Oc1ncncc1Oc1ccccc1` gave a Decrease with Rattus norvegicus [2] of 0%. In addition, the Protection in the assay with Cavia porcellus [1] came out at 23%.

Consider `Cc1cccc(Oc2cnc(=O)[nH]c2)c1` [TOLIMIDONE], for which the values for the Decrease in the assay on Rattus norvegicus [13] and with Rattus norvegicus [12] were 38% and 70%, respectively. In the assay on Cavia porcellus [1], this molecule had a Protection of 3%.

In the assay on Rattus norvegicus [14], `Oc1ncncc1Oc1cccc(Cl)c1` displayed a Decrease of 18%. For the same molecule, the Protection in the assay on Cavia porcellus [1] came to 13%.

In the case of `Oc1ncncc1Oc1ccc(F)cc1`, the Decrease with Rattus norvegicus [2] is 28%. In the assay on Cavia porcellus [1], this molecule yielded a Protection of 80%.

On to `Cc1cc(C)cc(Oc2cnc(O)nc2)c1`, for which the Decrease in the assay with Rattus norvegicus [2] is reported as 50%; in the assay on Rattus norvegicus [12], 53%. The molecule also gave a Protection with Cavia porcellus [1] of 38%.

In the case of `Oc1ncc(Oc2cccc(Cl)c2)cn1`, the Decrease with Rattus norvegicus [2] was determined as 22%; with Rattus norvegicus [3], 0%. The molecule also displayed a Protection in the assay with Cavia porcellus [1] of 22%.

In the case of `Oc1ncc(Sc2ccccc2)cn1`, the Decrease in the assay with Rattus norvegicus [2] is 45%; in the assay with Rattus norvegicus [3], 47%. The molecule also gave a Protection in the assay with Cavia porcellus [1] of 23%.

`Cc1cc(Oc2cnc(O)nc2)ccc1Cl`: the Decrease in the assay on Rattus norvegicus [2] was found to be 0%; in the assay with Rattus norvegicus [3], 14%. This molecule yielded a Protection in the assay on Cavia porcellus [1] of 6%.

For `Cn1c(=O)c2nc[nH]c2n(C)c1=O.O` [THEOPHYLLINE], the Protection in the assay on Cavia porcellus [15] came out at 20%.

As to `COc1cccc(Oc2cnc(O)nc2)c1`, the Decrease in the assay on Rattus norvegicus [2] was determined as 55%; with Rattus norvegicus [12], 82%. Moreover, in the assay on Cavia porcellus [1], the Protection came out at 3%.

With `Cc1cccc(Oc2cnc(O)nc2O)c1`, the Decrease in the assay on Rattus norvegicus [2] is 0%; with Rattus norvegicus [12] it was 67%. For the same molecule, the Protection with Cavia porcellus [1] is 7%.

`Cc1ccc(Oc2cnc(O)nc2O)cc1` displayed a Decrease in the assay with Rattus norvegicus [2] of 0%. Besides, in the assay with Cavia porcellus [1], the Protection amounted to 35%.

Turning to `CSc1ccc(Oc2cnc(O)nc2)cc1`, the Decrease in the assay on Rattus norvegicus [2] and in the assay on Rattus norvegicus [3] was 0% each time. Moreover, in the assay with Cavia porcellus [1], the Protection worked out at 55%.

For `Cc1ccc(Oc2cnc(O)nc2)c(C)c1`, the Decrease in the assay with Rattus norvegicus [16] amounted to 6%; with Rattus norvegicus [3], 0%.

`Cc1ccc(Oc2cncnc2O)cc1` returned a Decrease with Rattus norvegicus [2] of 27%. In the assay on Cavia porcellus [1], this molecule yielded a Protection of 92%.

In the case of `COc1ccc(Oc2cncnc2O)cc1`, the Decrease in the assay with Rattus norvegicus [2] is on record as 0%. In the assay with Cavia porcellus [1], the Protection came to 26%.

Take `C[S+]([O-])c1ccc(Oc2cnc(O)nc2)cc1` (configuration not stated): the Decrease in the assay on Rattus norvegicus [2] is listed as 50%; in the assay on Rattus norvegicus [3], 0%. In addition, in the assay on Cavia porcellus [1], the Protection is 10%.

As to `Cc1cccc(Sc2cnc(O)nc2)c1`, the Decrease was found to be 78% in the assay with Rattus norvegicus [17] and 0% with Rattus norvegicus [16].

Regarding `Cc1ccc(Oc2cnc(O)nc2)cc1`, the Protection in the assay with Cavia porcellus [7] is 81%; in the assay on Cavia porcellus [8], 86%; with Cavia porcellus [18], 8%; in the assay on Cavia porcellus [10] it was 18%; in the assay on Cavia porcellus [19] it was 86%; with Cavia porcellus [1], 86%. Moreover, the values for the Protection in the assay on Cavia porcellus [11] and in the assay on Cavia porcellus [20] were 2% and 10%, respectively. In addition, the Decrease with Rattus norvegicus [13] came out at 57%; in the assay on Rattus norvegicus [3] it was 0%.

In the case of `CCc1ccc(Oc2cnc(O)nc2)cc1`, the values for the Decrease in the assay with Rattus norvegicus [2] and with Rattus norvegicus [3] were 0% and 27%, respectively. This molecule showed a Protection with Cavia porcellus [1] of 98%.
